Laboratory results as given in ChEMBL document CHEMBL5303300, “EUbOPEN Chemogenomics Library - Multiplex” (2023).
Where “and” joins values, the source holds several entries; their conditions need not be identical. Identical values can stand only once.

System: HEK-293T
Test: Multiplex assay against HEK293T
Type: toxicity, cell-based
Details: human, number of replicates 2
Procedure, shortened: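 Values for tubulin, mitochondrial-mass and membrane-permeability phenotypes are per cents of cells with healthy nuclei. These cells were identified by CellPathfinder machine-learning gating of live cells that had been stained at seeding with Hoechst33342, BioTracker Green Microtubule Cytoskeleton Dye, MitoTracker Red and Annexin V Alexa Fluor 680 and imaged on a CQ1 microscope at 37°C and 5% CO2 after compound addition. The gating first set Hoechst high-intensity objects apart from normal cells, then split normal cells into healthy, pyknosed or fragmented nuclei, and pyknosed cells into mitotic or apoptotic.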

[1] = 12 h, 1 µM, compound concentration 1 uM
[2] = 12 h, 10 µM, compound concentration 10 uM
[3] = 24 h, 1 µM, compound concentration 1 uM
[4] = 24 h, 10 µM, compound concentration 10 uM
[5] = 48 h, 1 µM, compound concentration 1 uM
[6] = 48 h, 10 µM, compound concentration 10 uM

COc1cc(C(=O)NC2CCN(C)CC2)ccc1Nc1ncc(C(F)(F)F)c(NCc2ccc(C)cc2N(C)S(C)(=O)=O)n1.O=CO.O=CO
Population Apoptotic (%) [1]: 57% and 71% | Population Fragmented Nuclei (%) [1]: 5% and 6% | Population Healthy Nuclei (%) [1]: 81% and 84% | Population Hoechst High Intensity Objects (%) [1]: 13% and 16% | Population Membrane Permeable-Phenotype (%) [1]: 4% and 0% | Population Mitochondria Different-Phenotype (%) [1]: 50% and 59% | Population Mitotic Cells (%) [1]: 42% and 28% | Population Normal (%) [1]: 86% and 83% | Population Pyknosed Nuclei (%) [1]: 13% and 9% | Population Tubulin-Different-Phenotype (%) [1]: 89% and 95% | Total Cell Count [1]: 378 and 461 | Population Apoptotic (%) [2]: 86% and 89% | Population Fragmented Nuclei (%) [2]: 7% and 6% | Population Healthy Nuclei (%) [2]: 45% and 62% | Population Hoechst High Intensity Objects (%) [2]: 23% | Population Membrane Permeable-Phenotype (%) [2]: 6% and 0% | Population Mitochondria Different-Phenotype (%) [2]: 74% and 85% | Population Mitotic Cells (%) [2]: 13% and 10% | Population Normal (%) [2]: 76% | Population Pyknosed Nuclei (%) [2]: 47% and 31% | Population Tubulin-Different-Phenotype (%) [2]: 87% and 92% | Total Cell Count [2]: 288 and 266 | Population Apoptotic (%) [3]: 73% and 60% | Population Fragmented Nuclei (%) [3]: 9% and 10% | Population Healthy Nuclei (%) [3]: 83% and 80% | Population Hoechst High Intensity Objects (%) [3]: 12% | Population Membrane Permeable-Phenotype (%) [3]: 5% and 1% | Population Mitochondria Different-Phenotype (%) [3]: 17% | Population Mitotic Cells (%) [3]: 26% and 40% | Population Normal (%) [3]: 87% | Population Pyknosed Nuclei (%) [3]: 7% and 8% | Population Tubulin-Different-Phenotype (%) [3]: 70% and 79% | Total Cell Count [3]: 658 and 751 | Population Apoptotic (%) [4]: 84% and 81% | Population Fragmented Nuclei (%) [4]: 8% and 3% | Population Healthy Nuclei (%) [4]: 35% and 51% | Population Hoechst High Intensity Objects (%) [4]: 22% and 23% | Population Membrane Permeable-Phenotype (%) [4]: 7% and 5% | Population Mitochondria Different-Phenotype (%) [4]: 71% and 68% | Population Mitotic Cells (%) [4]: 15% and 18% | Population Normal (%) [4]: 77% and 76% | Population Pyknosed Nuclei (%) [4]: 55% and 44% | Population Tubulin-Different-Phenotype (%) [4]: 86% and 95% | Total Cell Count [4]: 363 and 344 | Population Apoptotic (%) [5]: 41% and 21% | Population Fragmented Nuclei (%) [5]: 15% and 16% | Population Healthy Nuclei (%) [5]: 81% and 79% | Population Hoechst High Intensity Objects (%) [5]: 16% and 14% | Population Membrane Permeable-Phenotype (%) [5]: 1% and 3% | Population Mitochondria Different-Phenotype (%) [5]: 3% and 1% | Population Mitotic Cells (%) [5]: 58% and 78% | Population Normal (%) [5]: 83% and 85% | Population Pyknosed Nuclei (%) [5]: 3% | Population Tubulin-Different-Phenotype (%) [5]: 51% and 37% | Total Cell Count [5]: 1721 and 1697 | Population Apoptotic (%) [6]: 82% and 77% | Population Fragmented Nuclei (%) [6]: 8% and 4% | Population Healthy Nuclei (%) [6]: 22% and 25% | Population Hoechst High Intensity Objects (%) [6]: 25% and 22% | Population Membrane Permeable-Phenotype (%) [6]: 4% and 2% | Population Mitochondria Different-Phenotype (%) [6]: 55% and 76% | Population Mitotic Cells (%) [6]: 17% and 22% | Population Normal (%) [6]: 74% and 77% | Population Pyknosed Nuclei (%) [6]: 68% and 69% | Population Tubulin-Different-Phenotype (%) [6]: 93% and 95% | Total Cell Count [6]: 374 and 336
